For 20 compounds, Activity and EC50 results are on record in ChEMBL document CHEMBL1137313, “A chimeric ligand approach leading to potent antiprion active acridine derivatives: design, synthesis, and biological investigations” (J Med Chem, 2006).

A value given as a limit tells only on which side of the number the result lay.

Experiment [1] relates to ScN2a. Description: Toxicity against mouse ScN2a cells measured as less than 80% confluency after 1 week. It is filed as functional. In short, it runs like this:
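RML-infected ScN2a mouse neuroblastoma cells cultured 1 week in MEM with 10% FCS, with compound renewed with medium every second day. Toxicity scored as confluency below 80% at the end of treatment.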

For experiment [2], the system named is ScN2a. In words: Inhibition of protease-resistant scrapie prion protein activity in ScN2a cells. It is filed as functional, cell-based. The note with it: Mus musculus. In short, it runs like this: (§1)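 Mouse N2a neuroblastoma cells chronically infected with RML scrapie, subcloned for high PrPSc. Grown in MEM with 10% FCS, penicillin-streptomycin and L-glutamine; compound renewed with medium every second day. Lysed day 7 (~80% confluent), proteinase K 20 µg/mL 30 min 37°C, ultracentrifuged pellet immunoblotted with anti-PrP antibody. EC50 from densitometry of five concentrations; full activity means complete loss of PK-resistant PrP; triplicate experiments.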

In experiment [3] the test system is ScN2a. Description: Antiprion activity in ScN2a cells assessed as complete reduction of protease-resistant scrapie prion protein. Type of experiment: functional, Mus musculus. In short, it runs like this: as §1

One may read the EC50 as the concentration at which the effect is half-maximal. A lower EC50 goes with a more potent agent. Consider `c1ccc2c(c1)Sc1ccccc1N2CCCN1CCN(CCCCNc2c3ccccc3nc3ccccc23)CC1`, for which the Activity amounted to 4000 nM in experiment [1] and 750 nM in experiment [3]. A half-maximal effect in experiment [2] (EC50) was put at 300 nM.
In the case of `COc1ccc2nc3cc(Cl)ccc3c(NCCCN3CCN(CCCN(c4ccccc4)c4ccccc4)CC3)c2c1`, the Activity in experiment [1] is 2000 nM; in experiment [3] it was 500 nM. Further, in experiment [2], the concentration giving a half-maximal response (EC50) was determined as 280 nM.
The like results for `COc1ccc2nc3cc(Cl)ccc3c(NCCCCN3CCN(CCCN(c4ccccc4)c4ccccc4)CC3)c2c1` were, in that order, more than 1000 nM, 500 nM and 250 nM.
Regarding `COc1ccc2nc3cc(Cl)ccc3c(NCCCN3CCN(CCCN4c5ccccc5Sc5ccccc54)CC3)c2c1`, the Activity worked out at 2500 nM in experiment [1] and 500 nM in experiment [3]. This compound returned an EC50 in experiment [2] of 200 nM.
As for `COc1ccc2nc3cc(Cl)ccc3c(NCCN3CCN(CCCN(c4ccccc4)c4ccccc4)CC3)c2c1`, the Activity in experiment [1] was found to be 1500 nM; in experiment [3] it was 500 nM. The response in experiment [2] was half-maximal at 290 nM (EC50).
Consider `c1ccc2c(c1)CCc1ccccc1N2CCCN1CCN(CCCCNc2c3ccccc3nc3ccccc23)CC1`, for which the Activity is given as 750 nM in experiment [1] and 400 nM in experiment [3]. In experiment [2], this compound showed an EC50 of 150 nM.
Turning to `c1ccc(N(CCCN2CCN(CCCNc3c4ccccc4nc4ccccc34)CC2)c2ccccc2)cc1`, the Activity in experiment [1] turned out to be 1500 nM; in experiment [3] it was 500 nM. In experiment [2], this compound gave an EC50 of 120 nM.
In the case of `COc1ccc2nc3cc(Cl)ccc3c(NCCCN3CCN(CCCN4c5ccccc5CCc5ccccc54)CC3)c2c1`, the results for the Activity in experiment [1] and in experiment [3] were 1500 nM and 500 nM, respectively. The compound also showed an EC50 in experiment [2] of 260 nM.
As to `c1ccc(N(CCCN2CCN(CCCCNc3c4ccccc4nc4ccccc34)CC2)c2ccccc2)cc1`, the Activity in experiment [1] is recorded as 1000 nM; in experiment [3] it was 400 nM. In experiment [2], this compound gave an EC50 of 230 nM.
Regarding `COc1ccc2nc3cc(Cl)ccc3c(NCCCCN3CCN(CCCN4c5ccccc5CCc5ccccc54)CC3)c2c1`, the Activity in experiment [1] was 400 nM; in experiment [3], 100 nM. Also, in experiment [2], the EC50 is 80 nM.
As for `c1ccc2c(c1)CCc1ccccc1N2CCCN1CCN(CCCNc2c3ccccc3nc3ccccc23)CC1`, the Activity in experiment [1] is given as 1000 nM; in experiment [3] it was 500 nM. For the same compound, a half-maximal effect in experiment [2] (EC50) was put at 230 nM.
For the compound `c1ccc(N(CCCN2CCN(CCNc3c4ccccc4nc4ccccc34)CC2)c2ccccc2)cc1`, the Activity in experiment [1] is listed as 1000 nM; in experiment [3], 200 nM. It took 75 nM to reach a half-maximal effect in experiment [2] (EC50).
Consider `c1ccc2c(c1)Sc1ccccc1N2CCCN1CCN(CCNc2c3ccccc3nc3ccccc23)CC1`, for which the Activity turned out to be 3000 nM in experiment [1] and 600 nM in experiment [3]. Also, in experiment [2], the EC50 came to 370 nM.
Turning to `COc1ccc2nc3cc(Cl)ccc3c(NCCCCN3CCN(CCCN4c5ccccc5Sc5ccccc54)CC3)c2c1`, the Activity in experiment [1] is 2000 nM; in experiment [3], 1000 nM. The compound further yielded an EC50 in experiment [2] of 350 nM.
As to `c1ccc2c(c1)Sc1ccccc1N2CCCN1CCN(CCCNc2c3ccccc3nc3ccccc23)CC1`, the Activity is reported as 1000 nM in experiment [1] and 500 nM in experiment [3]. Moreover, in experiment [2], the EC50 came to 140 nM.
On to `COc1ccc2nc3cc(Cl)ccc3c(NCCN3CCN(CCCN4c5ccccc5CCc5ccccc54)CC3)c2c1`, for which the Activity turned out to be 2000 nM in experiment [1] and 1000 nM in experiment [3]. The compound also returned an EC50 in experiment [2] of 570 nM.
Consider `c1ccc2c(c1)CCc1ccccc1N2CCCN1CCN(CCNc2c3ccccc3nc3ccccc23)CC1`, for which the Activity in experiment [1] stood at 500 nM; in experiment [3] it was 75 nM. The compound further returned an EC50 in experiment [2] of 20 nM.
The like results for `COc1ccc2nc3cc(Cl)ccc3c(NCCN3CCN(CCCN4c5ccccc5Sc5ccccc54)CC3)c2c1` were, in that order, 4000 nM, 2000 nM and 830 nM.
In experiment [2], `CN(C)CCCN1c2ccccc2CCc2ccccc21` [IMIPRAMINE] yielded an EC50 of 5000 nM. Further, the Activity in experiment [3] worked out at 10000 nM.
The matching figures for `CCN(CC)CCCC(C)Nc1c2ccc(Cl)cc2nc2ccc(OC)cc12` (stereo not drawn) [QUINACRINE]: 300 nM and 500 nM.
